1 compound from ChEMBL document CHEMBL1687733, “Topoisomerase I gene mutations at F270 in the large subunit and N184 in the small subunit contribute to the resistance mechanism of the unicellular parasite Leishmania donovani towards 3,3'-diindolylmethane” (Antimicrob Agents Chemother, 2009) can be followed below.

Structures are written as SMILES. Active and inactive are the calls of the source.

The test system of experiment [1] is T1, Leishmania donovani [F270L,K430N].
T1 sequence (whole entry): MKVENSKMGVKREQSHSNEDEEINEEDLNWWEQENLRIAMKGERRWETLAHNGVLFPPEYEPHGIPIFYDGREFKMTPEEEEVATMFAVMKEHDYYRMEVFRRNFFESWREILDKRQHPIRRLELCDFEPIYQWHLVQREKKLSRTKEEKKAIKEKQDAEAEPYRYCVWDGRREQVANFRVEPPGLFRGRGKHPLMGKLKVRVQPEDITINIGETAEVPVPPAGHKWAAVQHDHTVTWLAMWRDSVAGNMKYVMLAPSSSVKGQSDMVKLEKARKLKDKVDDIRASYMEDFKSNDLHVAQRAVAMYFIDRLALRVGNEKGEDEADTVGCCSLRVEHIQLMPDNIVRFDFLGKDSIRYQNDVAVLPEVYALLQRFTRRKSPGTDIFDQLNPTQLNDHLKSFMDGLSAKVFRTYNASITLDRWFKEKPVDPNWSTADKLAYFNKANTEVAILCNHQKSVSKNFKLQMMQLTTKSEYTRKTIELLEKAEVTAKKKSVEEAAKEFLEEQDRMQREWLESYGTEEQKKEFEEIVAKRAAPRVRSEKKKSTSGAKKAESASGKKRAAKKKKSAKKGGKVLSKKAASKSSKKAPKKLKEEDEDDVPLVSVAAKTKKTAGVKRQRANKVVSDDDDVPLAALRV
Put plainly: Inhibition of recombinant drug-resistant Leishmania donovani LdDR50 topoisomerase 1b wild type small subunit and large subunit F270L, K430N mutant-mediated relaxation of supercoiled pBluescript SK(+) DNA at up to 50 uM after 30 mins using ethidium bromide staining. Put shortly: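 Reconstituted recombinant enzyme (30 fmol) with 90 fmol supercoiled pBluescript SK(+) DNA (3:1 DNA:enzyme), 30 min at 37°C with DIM (1–50 μM for fully mutant enzyme; 10 μM for single-site mutants); 4% DMSO vehicle control. Products on 1% agarose, ethidium bromide (0.5 μg/ml) stained; supercoiled monomer band quantified.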

The next experiment deals with DNA topoisomerase I (Leishmania donovani (strain BPK282A1), UniProt E9BRC0, F270L). As to the kind of experiment: Binding affinity to recombinant drug-resistant Leishmania donovani LdDR50 topoisomerase 1b large subunit F270L mutant after 24 hrs by equilibrium dialysis method. The essentials:
(§1)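 Recombinant His-tagged subunits expressed in E. coli BL21(DE3) pLysS, purified on Ni-NTA then phosphocellulose, reconstituted 1:1. Enzyme 200 μM with DIM 1–20 μM in 20 mM Tris-HCl pH 7.5, 50 mM NaCl, 10 mM MgCl2 for 30 min at 37°C, then dialysed (12–14 kDa cutoff) 24 h at 25°C. Free DIM measured by absorbance (ε 6.6 × 10^4 M−1); KD from saturation plot.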
A general note: In equilibrium dialysis only unbound substance equilibrates across the membrane.

The nature of experiment [2]: Binding affinity to Leishmania donovani large subunit of topoisomerase 1b.
The nature of experiment [3]: Binding affinity to Leishmania donovani small subunit of topoisomerase 1b.
Experiment [4] has as its system Leishmania donovani. Put plainly: Antimicrobial activity against wild type Leishmania donovani AG83 transfected with drug-resistant Leishmania donovani LdDR50 topoisomerase 1 F270L, N184S mutant in large subunit assessed as inhibition of parasite growth at 20 uM after 24 hrs by MTT assay. Format: functional. The note with it: AG83, 24 h. Put shortly: (§2)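 WT promastigotes transfected by electroporation with mutant large-subunit (pXG-HYG, hygromycin selection) and/or small-subunit (pXG-GFP2+, G418 selection) topoisomerase I genes. Grown with DIM 1–20 μM for 24 h; MTT read-out, growth as % of optical density of untreated WT parasites.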

Experiment [5] in a line: Binding affinity to recombinant drug-resistant Leishmania donovani LdDR50 topoisomerase 1b large subunit F270L, K430N mutant and small subunit N184S mutant after 24 hrs by equilibrium dialysis method. Put shortly: as §1
The subject of experiment [6] is T2, DNA topoisomerase type IB small subunit (Leishmania donovani (strain BPK282A1)), E9B7X3 [N184S].
T2 sequence (whole entry): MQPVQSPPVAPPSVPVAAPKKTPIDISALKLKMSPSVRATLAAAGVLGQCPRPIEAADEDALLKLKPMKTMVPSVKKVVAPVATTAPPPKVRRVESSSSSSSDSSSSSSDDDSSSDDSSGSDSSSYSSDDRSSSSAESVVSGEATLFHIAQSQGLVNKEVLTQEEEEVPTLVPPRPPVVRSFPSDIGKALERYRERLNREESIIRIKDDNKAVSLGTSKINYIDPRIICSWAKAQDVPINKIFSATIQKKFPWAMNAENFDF
Put plainly: Effect on recombinant drug-resistant Leishmania donovani LdDR50 topoisomerase 1b small subunit N184S mutant-mediated cleavage of 25-mer duplex oligonucleotide at 5 uM after 30 mins by PAGE analysis. Put shortly: (§3)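 5′-32P-labelled 25-mer duplex (10 nM) incubated with reconstituted mutant enzyme (0.2 μM, 20-fold molar excess) and DIM 5–20 μM for 30 min (Methods 37°C; legend 23°C). Stopped with SDS, trypsin-treated, resolved on 12% denaturing polyacrylamide-urea gel; cleaved 12-mer detected by autoradiography.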

The test system of experiment [7] is Leishmania donovani. Put plainly: Effect on recombinant wild type Leishmania donovani AG83 topoisomerase 1b-mediated cleavage of 25-mer duplex oligonucleotide at 20 uM after 30 mins by PAGE analysis. The essentials:
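The 5′-32P-labelled 25-mer duplex (10 nM) was incubated with 0.2 μM reconstituted WT His-tagged enzyme, a 20-fold molar enzyme excess. DIM was 0 or 5–20 μM, for 30 min. Reactions were stopped with SDS, trypsinised, and run on 12% denaturing polyacrylamide-urea gel with autoradiography. Read-out was the 12-mer cleaved product.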

Experiment [8] has as its system T2, DNA topoisomerase type IB small subunit (Leishmania donovani (strain BPK282A1)), E9B7X3 [N184S]. Put plainly: Effect on recombinant drug-resistant Leishmania donovani LdDR50 topoisomerase 1b small subunit N184S mutant-mediated cleavage of 25-mer duplex oligonucleotide at 20 uM after 30 mins by PAGE analysis. The essentials: as §3
In experiment [9] the test system is Leishmania donovani. Put plainly: Antimicrobial activity against wild type Leishmania donovani AG83 transfected with drug-resistant Leishmania donovani LdDR50 topoisomerase 1 K430N mutant in large subunit and N184S mutant in small subunit assessed as inhibition of parasite growth at 20 uM after 24 hrs by MTT assay. Format: functional. The following applies: AG83, 24 h. The essentials:
as §2

Experiment [10] concerns Leishmania donovani. Put plainly: Inhibition of recombinant wild type Leishmania donovani AG83 topoisomerase 1b-mediated relaxation of supercoiled pBluescript SK(+) DNA at 10 uM after 30 mins using ethidium bromide staining. Put shortly: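 Recombinant L and S subunits (E. coli, Ni-NTA then phosphocellulose) were reconstituted at a 1:1 molar ratio and dialysed 12 h at 4°C in 50 mM K-phosphate pH 7.5. Enzyme (30 fmol) acted on 90 fmol supercoiled pBS SK(+) for 30 min at 37°C, with DIM or 4% DMSO. Products ran on 1% agarose with ethidium bromide (0.5 μg/ml), and the supercoiled band was quantified.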

Regarding `c1ccc2c(Cc3c[nH]c4ccccc34)c[nH]c2c1` [ARUNDINE], the inhibition result in [1] is “inactive”. Besides, the Kd at DNA topoisomerase I stood at 530 µM; in experiment [2], 0.428 µM; in [3], 0.05 µM; in experiment [5], 240 µM. Further, the inhibition at 20 µM in the experiment with Leishmania donovani [4] was found to be 31%; in the experiment with Leishmania donovani [9], 86%. The result in [6] was inactive. The result (in the experiment with Leishmania donovani [7]; in experiment [8]) was Active. Also, the inhibition entry with Leishmania donovani [10] was “Active”.

The term inhibition denotes the percentage by which the read-out fell short of the control. A word on the Kd: it is the constant that tells how readily two partners part at equilibrium.
